Source: ChEMBL document CHEMBL1141130, “A novel selective GABA(A) alpha1 receptor agonist displaying sedative and anxiolytic-like properties in rodents” (J Med Chem, 2005)

Tests used:
Mus musculus [1] = test: Percent of mice not entering into the dark compartment in 120 s in 24 hr retention test at 0 hr treatment at a dose of 30 mg/Kg when given peroral […] avoidance test; n=10
[2] = Binding affinity for rat alpha2 beta2/3 gamma2 GABA-A/BzR receptor
Procedure, shortened: (§1)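 Recombinant rat αxβ2/3γ2 GABAA/benzodiazepine receptors expressed in HEK293 cells. Affinity measured by radioligand binding and reported as Ki. Values are means ± SEM from three independent experiments, each run in triplicate.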

[3] = Binding affinity for rat alpha-1 beta2/3 gamma2 GABA A / BzR receptor
Procedure, shortened: as §1

[4] = Binding affinity for rat alpha-3 beta2/3 gamma2 GABA-A/BzR receptor
Procedure, shortened: as §1

[5] = Binding affinity for rat alpha-5 beta2/3 gamma2 GABA-A/BzR receptor
Procedure, shortened: as §1

Mus musculus [6] = test: Percent of mice not entering into the dark compartment in 120 s in 24 hr retention test at 0 hr treatment at a dose of 10 mg/Kg when given peroral […] avoidance test; n=10
Rattus norvegicus [7] = test: Duration of loss of the righting reflex induced by ethanol at a dose of 30 mg/Kg when given per oral; n=8; format: functional, Mus musculus
Rattus norvegicus [8] = test: Duration of loss of the righting reflex induced by ethanol at a dose of 3 mg/Kg when given per oral; n=14; format: functional, Mus musculus
Rattus norvegicus [9] = test: Duration of loss of the righting reflex induced by ethanol at a dose of 0.3 mg/Kg when given per oral; n=8; format: functional, Mus musculus
Rattus norvegicus [10] = test: Duration of loss of the righting reflex induced by ethanol at a dose of 1 mg/Kg when given per oral; n=12; format: functional, Mus musculus

SMILES | % (Mus musculus [1]) [%] | Ki [2] [µM] | Ki [3] [µM] | Ki [4] [µM] | Ki [5] [µM] | % (Mus musculus [6]) [%] | Time (Rattus norvegicus [7]) [min] | Time (Rattus norvegicus [8]) [min] | Time (Rattus norvegicus [9]) [min] | Time (Rattus norvegicus [10]) [min]
Cc1ccc(-c2nn3ccc(C)nc3c2CC(=O)N(C)C)cc1 | 50 | > 10 | 0.031 | > 10 | > 10 | 40 | 104.9 | – | – | –
Cc1ccc(-c2nc3ccc(C)cn3c2CC(=O)N(C)C)cc1 [ZOLPIDEM] | 70 | – | – | – | > 10 | 50 | – | – | – | –
CN1C(=O)CN=C(c2ccccc2)c2cc(Cl)ccc21 [DIAZEPAM] | – | 0.02 | – | – | – | – | – | 149.5 | 127.4 | 129.3
